From ChEMBL document CHEMBL4480411, “Discovery of Second Generation RORγ Inhibitors Composed of an Azole Scaffold” (J Med Chem, 2019)
pEC50: −log10 of the molar value. Activity calls are given as the source filed them. The calls are words filed in the database; no cut-off is given here.

Legend:
Mus musculus = assay: Anti-inflammatory activity in C57BL/6 mouse model of IL23-induced dermatitis assessed as inhibition of ear swelling at 3 to 30 mg/kg, po administered once daily from day 1 to 11 and measured on days 1, 5, 8, 10, 12 post dose; assay type: functional, organism-based
In short: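 IL-23 dermatitis: 250 ng recombinant mouse IL-23 in 20 μL PBS with 0.1% BSA injected intradermally into left ear of anesthetized mice on days 1, 3, 5, 8 and 10. Oral dosing at 3 and 30 mg/kg (vehicle 0.5% MC, 10 mL/kg) daily days 1–11. Left ear thickness measured by digital gauge on days 1, 5, 8, 10, 12; change from day 1 baseline.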

[1] = target: T1, Nuclear receptor ROR-gamma (Homo sapiens, UniProt P51449); assay: Inhibition of human GAL4-fused RORgamma LBD transcriptional activity expressed in CHOK1 cells after 2 days by luciferase reporter gene assay; assay type: cell-based
T1 sequence (P51449 whole entry): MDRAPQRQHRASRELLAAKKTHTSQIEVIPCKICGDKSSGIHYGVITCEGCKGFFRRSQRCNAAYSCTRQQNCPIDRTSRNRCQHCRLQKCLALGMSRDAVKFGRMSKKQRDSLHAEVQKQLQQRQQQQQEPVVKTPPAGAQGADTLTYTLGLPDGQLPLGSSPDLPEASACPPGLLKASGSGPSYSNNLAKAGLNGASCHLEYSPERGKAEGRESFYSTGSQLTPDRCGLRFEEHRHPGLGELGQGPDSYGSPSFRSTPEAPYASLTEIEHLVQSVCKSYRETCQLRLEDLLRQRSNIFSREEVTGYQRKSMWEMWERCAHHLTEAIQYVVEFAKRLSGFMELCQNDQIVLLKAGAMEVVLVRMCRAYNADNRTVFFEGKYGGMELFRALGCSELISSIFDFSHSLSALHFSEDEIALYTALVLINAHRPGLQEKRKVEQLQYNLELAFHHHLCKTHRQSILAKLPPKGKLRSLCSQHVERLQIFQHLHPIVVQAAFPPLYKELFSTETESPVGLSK

[2] = Stability in human liver microsomes assessed as compound remaining after 60 mins; assay type: ADME, Microsome; conditions: read-out: Stability
In short: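 Human liver microsomes incubated with compound for 60 minutes; value reported as % of compound remaining.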

CC(C)(C)Cc1cc(-c2onc([C@@H](CCC(=O)[O-])CC(=O)Nc3ccc(Cl)cc3Cl)c2C2CC2)no1.[Na+]
Activity (Mus musculus): Active | pEC50 [1]: 8.05 | remaining at 1 h [2]: 96%
